What was measured:
KD mutant EGFR = test: EGFR phosphorylation western blot in PC9 cells; type: cell-based; details: 10μM NGI-1, 1 day
In short: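 PC9 cells (with A549 for comparison) were treated with 10 μM test compound for 24 h. Lysates were western blotted for EGFR phospho-Y1173, and glycoform gel-mobility shifts were noted.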

HCC-827 cells = test: Cell cycle distribution by flow cytometry, HCC-827; type: cell-based; details: HCC-827, NGI-1 24 h; control 50%; p<.01
In short: (§1)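 Cells were treated with test compound (24 h stated for PC9 and A549). 1 × 10^6 cells were washed in ice-cold PBS, fixed overnight in ice-cold 70% ethanol at −20°C, then stained in Guava Cell Cycle Reagent for 30 min at room temperature. Analysis was on an LSRII cytometer, gating normal FSC/SSC and excluding doublets by FSC-A vs FSC-H. About 30,000 cells per run; mean of 3 independent assays; two-tailed t-tests.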

H1581 cell line = test: MTT proliferation assay, H1581; type: cell-based; details: H1581 (FGFR1-dependent), 10μM NGI-1, 5 d
In short: (§2)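 NSCLC cells (2×10^3 per well, triplicate wells) were grown in 10% serum medium with 10 μM test compound or 1 μM tunicamycin; medium and inhibitor were renewed every 48 h. MTT was added 4 h before reading absorbance at 570 nm on days 0, 3 and 5. Mean ± s.d., n = 3; two-tailed t-tests.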

HCC-827 = test: Proliferation assay, HCC-827; type: cell-based; details: HCC-827 (EGFR KD mutation), NGI-1
GRP78/BiP = test: ER stress response, GRP78/BiP protein expression; type: cell-based; details: PC9 and A549 cell lines, NGI-1
A549 cells [1] = test: Apoptosis assessment, A549; type: cell-based
H3225 [2] = test: Cell cycle distribution by flow cytometry, H3225; type: cell-based; details: H3225, NGI-1 24 h; control 55%; p<.05
In short: as §1

PC9 cells [3] = test: Senescence assessment; type: cell-based; details: PC9, NGI-1 for 5 days; emission 575 nm; p<.05
In short: (§3)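 PC9 and A549 cells, untreated or given 10 μM test compound, were fixed in 70% ethanol and stained with DAPI for 30 min. Flow cytometry used 532 nm and 405 nm lasers; autofluorescence emission at 575 nm was read after DAPI gating; n = 4.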

cyclin D1 = test: Cyclin D1 mRNA and protein, A549; type: cell-based, human; details: A549, NGI-1
In short: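 Cyclin D1 mRNA: A549 and PC9 cells were treated with test compound, total RNA purified and reverse transcribed, and qPCR run with SYBR Green normalised to GAPDH. Cycling was 95°C 10 min, then 40 cycles of 95°C 30 s, 55°C 15 s, 72°C 30 s. Triplicate PCRs; n = 4; two-tailed t-tests. Protein was assessed by western blot, n = 3.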

A549 cells [4] = test: Senescence assessment, A549; type: cell-based; details: A549, NGI-1 for 5 days
In short: as §3

EGFR [5] = test: EGFR localization by surface biotinylation and confocal microscopy; type: cell-based; details: H3255 cells, 10 μM NGI-1, 24 h; identical in HCC-827
H1581 cells = test: Cell cycle distribution by flow cytometry, H1581; type: cell-based; details: H1581, NGI-1; control 55%; p<.05
In short: as §1

PC9 cells [6] = test: MTT proliferation assay, PC9; type: cell-based
In short: as §2

STT3B = STT3B (Homo sapiens, UniProt Q8TCJ2); test: 35S metabolic labeling of SHBG glycosylation; type: cell-based
In short: (§4)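 HeLa cells transfected with pSAP or SHBG vectors, given 10 μM test compound and metabolically labelled with 35S. Glycoforms were scored and reported as the average number of glycans per sample, with endoglycosidase H-treated controls. Runs were compared with siRNA knockdown of STT3A or STT3B against non-coding siRNA. Dose-response was run on pSAP and SHBG expressed in HEK293 cells.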

[7] = tested on: LLO synthesis in CHO cells; test: FACE analysis of LLOs in wild type CHO cells; type: cell-based; details: for effect on LLO synthesis: FACE
In short: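 Wild-type CHO cells were treated with test compound or tunicamycin. Lipid-linked oligosaccharides were analysed by fluorophore-assisted carbohydrate electrophoresis, with mature Glc3Man9 LLO as the size marker; n = 3.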

Integrin B1 (ITB1) = test: ITB1 glycosylation and localization; type: cell-based; details: 10μM NGI-1, 48 h; hypo-glycosylated ITB1 still at the cell surface
In short: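 H3255 cells were treated with 10 μM test compound for 48 h. Surface biotinylation: on ice, cells were labelled with 0.5 mg/ml Sulfo-NHS-SS-biotin in PBS for 60 min at 4°C, quenched with 100 mM glycine, lysed, and pulled down on streptavidin-agarose overnight at 4°C. Bound (surface) and unbound (intracellular) fractions were blotted on 7.5% SDS-PAGE. Confocal imaging used anti-β1-integrin at 1:500.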

EGFR [8] = test: Western blot of EGFR N-linked glycosylation in lung adenocarcinoma cells; type: cell-based; details: 10μM NGI-1, 24h; residual glycosylation remains
STT3A = STT3A (Homo sapiens, UniProt P46977); test: 35S metabolic labeling of pSAP glycosylation; type: cell-based
In short: as §4

[9] = tested on: N-linked glycosylation in D54-ERLucT cells; test: D54-ERLucT cell based luciferase assay for inhibition of N-linked glycosylation; details: intact D54 ER-LucT cells in culture; maximum activation using 20 μM NGI-1; n=4
A549 cells [10] = test: Cell cycle distribution by flow cytometry, A549; type: cell-based; details: A549, NGI-1 24 h
In short: as §1

[11] = tested on: luciferase N-linked glycosylation in D54 ER-LucT cells; test: Western blot of luciferase N-linked glycosylation in NGI-1 treated cell cultures; type: cell-based; details: doses 25 times the estimated IC50; unlike tunicamycin
PC9 cells [12] = test: Cell cycle distribution by flow cytometry, PC9; type: cell-based; details: PC9, NGI-1 24 h; control 65%; p<.01
In short: as §1

FGFR1 = test: FGFR phosphorylation western blot in H1581 and H2444; type: cell-based; details: H1581 and H2444 NSCLC cell lines, NGI-1
In short: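 H1581 and H2444 NSCLC cells were treated with test compound. Lysates were western blotted with anti-phospho-FGFR (Tyr653/654) at 1:3,000, and gel mobility was assessed.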

PC9 cells [13] = test: Apoptosis assessment, PC9; type: cell-based
A549 cell line = test: MTT proliferation assay, A549; type: cell-based
In short: as §2

H2444 cells [14] = test: MTT proliferation assay, H2444; type: cell-based; details: H2444 (FGFR amplified, not FGFR1-dependent), 10μM NGI-1, 5 d
In short: as §2

H2444 cells [15] = test: Cell cycle distribution by flow cytometry, H2444; type: cell-based; details: H2444, NGI-1
In short: as §1

OST [16] = type: biochemical; details: NGI-1 5 μM; streptolysin-O permeabilized CHO cells; QYT or NYT peptide
In short: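 CHO cells permeabilized with streptolysin-O, incubated with test compound and either control tripeptide Ac-Gln-Tyr-Thr-CONH2 or glycosylation acceptor Ac-Asn-Tyr-Thr-CONH2. Free glycans and cleaved N-linked glycans resolved by fluorophore-assisted carbohydrate electrophoresis; n=2 for each product.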

OST [17] = test: Cell free pSAP glycosylation with canine pancreas microsomes; type: biochemical; details: in vitro translation of pSAP mRNA, 60 min
H3225 [18] = test: Proliferation assay, H3225; type: cell-based; details: H3225 (EGFR KD mutation), NGI-1
p21 = p21 protein western blot, PC9; type: cell-based; details: PC9, NGI-1
[19] = HeLa cells, 10 μM, NGI-1 omitted during pulse labeling interval (20 minutes)

Sequence of STT3A (P46977 whole entry): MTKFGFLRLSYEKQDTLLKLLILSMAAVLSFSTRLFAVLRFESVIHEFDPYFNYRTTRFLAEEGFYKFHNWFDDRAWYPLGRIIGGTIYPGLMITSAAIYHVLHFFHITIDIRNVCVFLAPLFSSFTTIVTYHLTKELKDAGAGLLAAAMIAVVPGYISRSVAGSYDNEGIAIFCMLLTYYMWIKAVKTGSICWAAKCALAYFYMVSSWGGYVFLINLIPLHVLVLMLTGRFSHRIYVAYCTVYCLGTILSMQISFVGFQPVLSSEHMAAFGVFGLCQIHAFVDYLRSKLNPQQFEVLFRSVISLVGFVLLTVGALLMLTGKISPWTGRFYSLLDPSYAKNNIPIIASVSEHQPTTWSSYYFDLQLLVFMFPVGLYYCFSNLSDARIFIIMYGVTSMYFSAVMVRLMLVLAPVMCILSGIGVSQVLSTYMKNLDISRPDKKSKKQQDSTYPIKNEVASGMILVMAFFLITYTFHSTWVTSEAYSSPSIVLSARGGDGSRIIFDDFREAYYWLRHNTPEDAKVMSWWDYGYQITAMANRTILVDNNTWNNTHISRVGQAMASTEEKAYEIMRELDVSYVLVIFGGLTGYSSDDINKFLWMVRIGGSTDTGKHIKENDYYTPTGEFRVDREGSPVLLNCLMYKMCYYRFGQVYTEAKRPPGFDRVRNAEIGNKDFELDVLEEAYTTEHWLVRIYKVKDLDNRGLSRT

Compound: Cc1cnc(NC(=O)c2cc(S(=O)(=O)N(C)C)ccc2N2CCCC2)s1 [NGI-1]
- phosphorylation of KD mutant EGFR (Y1173) (KD mutant EGFR): blocked phosphorylation
- cells in G1 (HCC-827 cells): 75%
- effect on proliferation (H1581 cell line): blocked proliferation
- effect on proliferation (HCC-827): sensitive
- ER stress response (GRP78/BiP protein expression) (GRP78/BiP): induced a similar ER stress response in both cell lines
- induction of apoptosis (A549 cells [1]; A549, NGI-1 for 2 or 5 days): did not induce apoptosis
- cells in G1 (H3225 [2]): 80%
- increased autofluorescence by flow cytometry (PC9 cells [3]): 60.4% ± 7.5%
- cyclin D1 mRNA and protein levels (cyclin D1): not significantly affected
- hallmarks of senescence (autofluorescence, lipofuscin aggregates, morphology) (A549 cells [4]): none of these changes were detected
- EGFR trafficking / cellular localization (EGFR [5]): blocks EGFR trafficking to the cell surface
- cells in G1 (H1581 cells): 80%
- reduction of cell proliferation (PC9 cells [6]; PC9, 10μM NGI-1, after 3 days, MTT, p <.001): more than 90%
- reversibility of inhibition of site occupancy (STT3B specific sites) (STT3B; [19]): reversible
- LLO transfer to STT3B dependent sites (SHBG) (STT3B; dose response, HEK293 cells): completely blocks
- effect on LLO synthesis [7]: did not impair LLO synthesis
- increase of Glc3Man9GlcNAc2 LLO ([7]; p <.01): 31%
- ITB1 glycosylation (Integrin B1 (ITB1)): significantly reduced ITB1 glycosylation
- EGFR N-linked glycosylation (molecular weight on SDS-PAGE) (EGFR [8]): blocked EGFR N-linked glycosylation
- reversibility of inhibition of site occupancy (STT3A specific sites) (STT3A; [19]): reversible
- glycosylation of STT3A dependent sites (pSAP) (STT3A; dose response, HEK293 cells): less potent and incompletely blocks
- AC50 (equivalent to IC50), luciferase activity [9]: 1100 nM
- cell cycle distribution (A549 cells [10]): did not significantly change
- extent of N-linked glycosylation inhibition [11]: did not completely abolish all N-linked glycosylation
- cells in G1 (PC9 cells [12]): 90%
- FGFR1 phosphorylation (Y653/654) (FGFR1): blocked FGFR1 phosphorylation
- induction of apoptosis (PC9 cells [13]; PC9, NGI-1 for 2 or 5 days): did not induce apoptosis
- effect on proliferation (A549 cell line; A549 (KRAS G12S), 10μM NGI-1, MTT over 5 days): continued to proliferate
- effect on proliferation (H2444 cells [14]): NGI-1 insensitive
- G1 arrest (H2444 cells [15]): not in H2444 cells
- production of OST products (free glycans and N-glycans) (OST [16]): substantially reduce the production of both OST products
- inhibition of pSAP N-linked glycosylation (OST [17]): dose dependent inhibition
- effect on proliferation (H3225 [18]): sensitive
- protein levels of p21 (p21): increase within 24 h

Compound: tunicamycin [reference compound]
- induction of apoptosis (A549 cells [1]; A549, tunicamycin treatment): apoptosis was activated
- effect on proliferation (PC9 cells [6]; PC9, 1μM tunicamycin, MTT over 5 days): immediately blocks proliferation
- effect on LLO synthesis [7]: blocked all LLO production
- induction of apoptosis (PC9 cells [13]; PC9, tunicamycin treatment): apoptosis was activated
- effect on proliferation (A549 cell line; A549, 1μM tunicamycin, MTT over 5 days): immediately blocks proliferation

— publication PMC5393272 (Nature chemical biology, 2016)
